LGR2 antag: inhibitors of bursicon-induced LGR2 CRE-luciferase signal, primary screen, cell-based, HEK293, CRE-luciferase reporter, bursicon stimulation; inhibition, % at 9.99 µM; bursicon-stimulated, 4 h; 380,000 tested, 0.35% active; Drosophila bursicon receptor LGR2 (rickets);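 active means drop in luminescence signal, shown as inhibition above about 50% in the replicate tests, limit read from the data, passing the limit was not always enough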;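 further: agonist challenge used bursicon conditioned medium at about half maximal strength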
E-sel inducer: E-selectin induction in HUVECs, primary screen, imaging, HUVEC, immunofluorescence imaging, single point | P16581 | normalized: neutral wells 0, TNF-alpha wells 100 | activation, % at 7.58 µM | 260,000 tested, 0.37% active | AID 686992, 2013;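 active means mean E-selectin-positive cell signal at least 10% of the positive control, reached in at least 60% of replicates, without over 20% cell loss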
Target sequence (P16581 whole entry, looked up): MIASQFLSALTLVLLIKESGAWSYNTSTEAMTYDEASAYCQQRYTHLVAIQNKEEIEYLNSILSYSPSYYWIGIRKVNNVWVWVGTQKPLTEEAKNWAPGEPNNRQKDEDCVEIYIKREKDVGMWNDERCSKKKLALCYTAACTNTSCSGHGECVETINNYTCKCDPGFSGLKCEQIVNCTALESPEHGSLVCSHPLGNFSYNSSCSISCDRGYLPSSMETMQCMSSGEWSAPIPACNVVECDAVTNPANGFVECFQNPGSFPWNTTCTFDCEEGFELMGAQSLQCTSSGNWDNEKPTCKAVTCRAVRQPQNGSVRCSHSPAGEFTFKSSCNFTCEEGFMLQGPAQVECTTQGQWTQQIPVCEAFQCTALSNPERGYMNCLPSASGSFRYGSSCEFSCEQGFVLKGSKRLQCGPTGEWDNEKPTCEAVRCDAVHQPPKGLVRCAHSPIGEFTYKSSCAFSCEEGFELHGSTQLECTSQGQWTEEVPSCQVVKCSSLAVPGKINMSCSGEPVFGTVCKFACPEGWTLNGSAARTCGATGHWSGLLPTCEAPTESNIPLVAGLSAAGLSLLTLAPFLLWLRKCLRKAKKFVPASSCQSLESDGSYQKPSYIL
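Read-out basis: % PE-positive cells; Test system: HUVEC primary endothelial cells; Technique: immunofluorescence imaging; Dosing: single-point compound dose.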
EWS-Fli block: EWS/Fli-driven NR0B1 reporter inhibitors, primary screen, A673 cells, NR0B1 luciferase, luminescence, MLPCN library; inhibition, % at 12.6 µM; 350,000 tested, 0.67% active; viability-normalised;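 active means mean inhibition of at least 50% after viability correction, with every replicate also passing that limit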;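 further: firefly luciferase signal divided by Alamar Blue viability fluorescence both relative to DMSO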
rRNA inh HTS: reduced GFP signal of wild-type E. coli, primary screen, bacterial rRNA inhibitor project, GFP/RFP fluorescence, OD600, single point. E. coli WT GFP vs humanized-ribosome RFP mutants, 24 h; active compounds read low; DMSO median 0, no signal -100. GFP signal change (wild-type ribosome), % (no concentration beside the values). 350,000 tested, 1.6% active. AID 720706, 2013;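 active means significant combined selectivity score with lowered wild-type GFP, culture density cut under 30%, mutant RFP and density less affected; inactive means any of these conditions unmet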
* marks the source's active call; other numbers are inactive results. In the library only some 2.4% were active in any assay of this set; here they are far more common.

Screening Cc1c(C(=O)NC(=S)NCC(C)C)oc2ccccc12 returned LGR2 antag -74, E-sel inducer 0, EWS-Fli block -32 and rRNA inh HTS 10.
Screening COc1ccc(OC)c(Nc2c3ccccc3nc3ccccc23)c1 returned LGR2 antag -10, E-sel inducer 1, EWS-Fli block 41 and rRNA inh HTS -6.
Screening CCCn1nnnc1NCc1ccccc1F returned LGR2 antag -2, E-sel inducer 0, EWS-Fli block -7 and rRNA inh HTS 10.
O=C(N/N=C/c1c[nH]c2ccc(Br)cc12)c1ccc2c(c1)OCO2 was read as LGR2 antag -31, E-sel inducer 3, EWS-Fli block -5 and rRNA inh HTS -30*.
`CCOC(=O)C1=NNC(C(=O)c2ccc(C)cc2)C1c1ccc(C)cc1` (stereo not given) gave LGR2 antag -8.
Screening Cn1nnnc1Sc1ncnc2scc(-c3cc4ccccc4o3)c12 returned LGR2 antag 106*, E-sel inducer 0, EWS-Fli block 12 and rRNA inh HTS -28.
COc1ccc(C(=O)/C=C2/C(=O)Nc3ccccc32)cc1OC was read as LGR2 antag 18, E-sel inducer 0, EWS-Fli block 38 and rRNA inh HTS 12.
`Clc1cccc(OCCOCCN2CCNCC2)c1Cl` gave LGR2 antag 14, E-sel inducer 0, EWS-Fli block -2 and rRNA inh HTS -16*.
Screening CC(C)(C)c1ccc(SC2=C[C@@]3(O)CC[C@@H](O)[C@@](Sc4ccc(C(C)(C)C)cc4)(C2=O)[C@H]3O)cc1 returned LGR2 antag 29, E-sel inducer 1, EWS-Fli block 31 and rRNA inh HTS 5.
`O=C(NC(=O)c1ccccc1F)OCc1ccc(Cl)cc1Cl` gave LGR2 antag -67, EWS-Fli block -22 and rRNA inh HTS -40*.
Screening CC(C)NC(=O)N(C)C[C@H]1Oc2ccc(NS(=O)(=O)c3ccc(F)cc3)cc2CC(=O)N([C@@H](C)CO)C[C@@H]1C returned LGR2 antag -17, E-sel inducer 0, EWS-Fli block -2 and rRNA inh HTS 3.
`C[C@H]1CN(C)C(=O)Cc2ccccc2O[C@H]1CN(C)C` gave rRNA inh HTS 2.
COc1ccc2c3c([nH]c2c1)[C@H](CO)N(C(=O)Nc1ccc(F)cc1)CC31CCN(Cc2cc(F)ccc2F)CC1 was read as LGR2 antag 20, E-sel inducer 1, EWS-Fli block -4 and rRNA inh HTS -11.
Screening CN1CCN(C2Cc3ccc(F)cc3Sc3cc(F)c(Cl)cc32)CC1 (stereo not given) returned LGR2 antag 9, E-sel inducer -7, EWS-Fli block 10 and rRNA inh HTS -43*.
Screening O=C(Nc1ccc([N+](=O)[O-])cc1)Nc1ccc(N2CCOCC2)c2nonc12 returned LGR2 antag 67*, E-sel inducer 5, EWS-Fli block 12 and rRNA inh HTS 14.
Screening Cn1nnnc1Sc1ncnc2scc(-c3ccc(-c4ccccc4)cc3)c12 returned LGR2 antag 10, E-sel inducer 0, EWS-Fli block -5 and rRNA inh HTS 13.
`COc1cc(/C=N/NS(=O)(=O)c2ccc(C(C)(C)C)cc2)cc([N+](=O)[O-])c1O` gave LGR2 antag 49, EWS-Fli block 11 and rRNA inh HTS -36*.
CN1CCN(C2Cc3ccccc3Sc3cc(C(F)(F)F)ccc32)CC1 (stereo not given) was read as LGR2 antag 11, E-sel inducer 0, EWS-Fli block 43 and rRNA inh HTS -51.
`Cc1ccccc1-c1ccc([C@@H]2[C@H](CO)N3CCCCN(C(=O)Nc4ccc(F)cc4)C[C@@H]23)cc1` gave LGR2 antag 10, E-sel inducer -1, EWS-Fli block 33 and rRNA inh HTS -60.
Screening CC(=O)Nc1cccc(-c2ccnc3c2CC(C(=O)NCCN(C)C)O3)c1 (stereo not given) returned LGR2 antag 2, E-sel inducer 0, EWS-Fli block -2 and rRNA inh HTS 4.
ClCC1CSC(=NC23CC4CC(CC(C4)C2)C3)O1 (stereo not given) was read as LGR2 antag 31, E-sel inducer 0, EWS-Fli block -8 and rRNA inh HTS -15.
For CCCN(C)C[C@@H]1OCCCC[C@H](C)Oc2ccc(NC(=O)Nc3ccc4c(c3)OCO4)cc2C(=O)N([C@H](C)CO)C[C@@H]1C the results were LGR2 antag 10, E-sel inducer 0, EWS-Fli block 2 and rRNA inh HTS -2.
`C[C@H](CO)N1C[C@H](C)[C@H](CN(C)S(=O)(=O)c2cn(C)cn2)Oc2ccc(NC(=O)Nc3cccc4ccccc34)cc2C1=O` gave LGR2 antag 13, E-sel inducer -3, EWS-Fli block 2 and rRNA inh HTS -1.
Cn1nnnc1Sc1ncnc2scc(-c3ccc(C(F)(F)F)cc3)c12 was read as LGR2 antag 93*, E-sel inducer 0, EWS-Fli block 35 and rRNA inh HTS -11.
For Cc1ccc(NC(=O)CCC(=O)N/N=C/c2ccc(O)cc2O)cc1 the results were LGR2 antag 10, EWS-Fli block 6 and rRNA inh HTS -12*.
Screening CCNC(=O)Nc1ccc2c(c1)C(=O)N(C)[C@@H]1CC[C@@H](CC(=O)NCc3cccc(F)c3)O[C@@H]1CO2 returned LGR2 antag 0, E-sel inducer 0, EWS-Fli block -6 and rRNA inh HTS -1.
For CCOc1ccc(C)cc1S(=O)(=O)n1cnc2ccccc21 the results were LGR2 antag 1, EWS-Fli block 59* and rRNA inh HTS 5.
Screening N#Cc1ccc(-c2cccs2)nc1SCc1cccnc1 returned LGR2 antag -8, EWS-Fli block 54* and rRNA inh HTS 9.
Screening CN(C)/N=C/C=C1\CCC/C(=C\c2ccc(F)c(F)c2)C1=O returned LGR2 antag 25, E-sel inducer 0, EWS-Fli block -39 and rRNA inh HTS -27*.
`C[n+]1c2n(c3ccccc31)N=C(c1cc(C(C)(C)C)c(O)c(C(C)(C)C)c1)CS2` gave LGR2 antag 86*, EWS-Fli block 47 and rRNA inh HTS -55.

Screening data deposited in PubChem by Broad Institute.
